The nature of data set [1]: Toxicity in BALB/c mouse infected with Trypanosoma cruzi MHOM/Pe/2011/Arequipa;DTU 5 bloodstream trypomastigote assessed as decrease in serum alkaline phosphatase level in chronic phase at 20 mg/kg/day, po administered for 5 consecutive days starting from day 70 post infection and measured at day 76 post infection relative to control. In kind it is organism-based. Set-up: scale not given: the % may be the effect or the level left. The conditions noted are these: in vivo.

Data set [2] in a line: Genotoxicity in Salmonella typhimurium TA1535 harboring pSK1002 assessed as survival at 0.016 mg/ml in presence of Sprague-Dawley rat liver S9 fraction metabolic activation by SOS/umu assay relative to control. It is filed as toxicity, subcellular. The conditions noted are these: salmonella enterica subsp. enterica serovar typhimurium, read-out: Survival. Summed up: (§1)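 Survival of S. typhimurium TA1535/pSK1002 exposed to a range of compound concentrations with or without S9 mix in 96-well format. Survival percentage measured as the cytotoxicity arm of the SOS/umu test. Concentrations with survival ≥80% are counted as non-cytotoxic.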

Data set [3] can be described thus: Genotoxicity in Salmonella typhimurium TA1535 harboring pSK1002 assessed as umu gene induction at 0.002 mg/ml in presence of Sprague-Dawley rat liver S9 fraction metabolic activation by SOS/umu assay relative to control. It is filed as toxicity, subcellular. The note with it: salmonella enterica subsp. enterica serovar typhimurium, read-out: FC. The gist of the method: (§2)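 umu induction in S. typhimurium TA1535/pSK1002, with or without S9 mix, in 96-well format. β-galactosidase read colorimetrically with ONPG substrate. Output given as relative units and induction factor (IF). The run is valid if positive controls reach IF ≥2. A compound counts as genotoxic at IF ≥2 at a concentration giving ≥80% bacterial survival.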

Data set [4] in a line: Toxicity in BALB/c mouse infected with Trypanosoma cruzi MHOM/Pe/2011/Arequipa;DTU 5 bloodstream trypomastigote assessed as decrease in serum alkaline phosphatase level in acute phase at 20 mg/kg/day, po administered for 5 consecutive days starting from day 8 post infection and measured on day 100 post infection by biochemical analysis relative to control. The note with it: in vivo. Also on record: scale not given: the % may be the effect or the level left. It is filed as organism-based. The gist of the method: (§3)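 Female BALB/c mice (10–12 weeks, 14–20 g; groups of three) were infected i.p. with 5 × 10^5 Arequipa bloodstream trypomastigotes. Dosing was oral at 20 mg/kg/day for 5 days, from day 8 pi (acute) or day 70 pi (chronic), as a 2 mg/ml suspension in 5% DMSO/0.5% HPMC; controls received vehicle. Cyclophosphamide 200 mg/kg i.p. was given at day 80 pi. Serum was collected 2 days post-treatment and at necropsy by cardiac puncture and compared with infected untreated controls.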

Data set [5] relates to Trypanosoma cruzi. Description: Antitrypanosomal activity against Trypanosoma cruzi MHOM/Pe/2011/Arequipa;DTU 5 bloodstream trypomastigotes infected in BALB/c mouse assessed as decrease in splenomegaly in chronic phase at 20 mg/kg/day, po administered for 5 consecutive days starting from day 70 post infection relative to untreated control. In kind it is functional. Also on record: scale not given: the % may be the effect or the level left. The gist of the method:
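Female BALB/c mice (three per group) were infected i.p. with 5 × 10^5 Arequipa trypomastigotes and dosed orally at 20 mg/kg/day for 5 days in 5% DMSO/0.5% HPMC. Controls were uninfected and vehicle-only groups. At the end of the experiment spleens were weighed and expressed as % of body weight.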

Data set [6] in a line: Genotoxicity in Salmonella typhimurium TA1535 harboring pSK1002 assessed as umu gene induction at 0.001 mg/ml in absence of Sprague-Dawley rat liver S9 fraction metabolic activation by SOS/umu assay relative to control. In kind it is toxicity. The note with it: salmonella enterica subsp. enterica serovar typhimurium, read-out: FC. Summed up:
as §2

A short description of data set [7]: Genotoxicity in Salmonella typhimurium TA1535 harboring pSK1002 assessed as umu gene induction at 0.5 mg/ml in presence of Sprague-Dawley rat liver S9 fraction metabolic activation by SOS/umu assay relative to control. The conditions noted are these: salmonella enterica subsp. enterica serovar typhimurium, read-out: FC. It is filed as toxicity, subcellular. Summed up:
as §2

Data set [8] can be described thus: Genotoxicity in Salmonella typhimurium TA1535 harboring pSK1002 assessed as survival at 1 mg/ml in presence of Sprague-Dawley rat liver S9 fraction metabolic activation by SOS/umu assay relative to control. In kind it is toxicity, subcellular. The note with it: salmonella enterica subsp. enterica serovar typhimurium, read-out: Survival. The gist of the method:
as §1

Data set [9] in a line: Genotoxicity in Salmonella typhimurium TA1535 harboring pSK1002 assessed as survival at 0.004 mg/ml in presence of Sprague-Dawley rat liver S9 fraction metabolic activation by SOS/umu assay relative to control. In kind it is toxicity, subcellular. The conditions noted are these: salmonella enterica subsp. enterica serovar typhimurium, read-out: Survival. Summed up:
as §1

The nature of data set [10]: Genotoxicity in Salmonella typhimurium TA1535 harboring pSK1002 assessed as survival at 0.002 mg/ml in presence of Sprague-Dawley rat liver S9 fraction metabolic activation by SOS/umu assay relative to control. It is filed as toxicity, subcellular. The conditions noted are these: salmonella enterica subsp. enterica serovar typhimurium, read-out: Survival. Summed up: as §1

Data set [11] can be described thus: Toxicity in BALB/c mouse infected with Trypanosoma cruzi MHOM/Pe/2011/Arequipa;DTU 5 bloodstream trypomastigote assessed as change in serum aspartate aminotransferase level in chronic phase at 20 mg/kg/day, po administered for 5 consecutive days starting from day 70 post infection measured on day 100 post infection relative to control. In kind it is organism-based. The note with it: in vivo. The gist of the method:
as §3

Data set [12] can be described thus: Genotoxicity in Salmonella typhimurium TA1535 harboring pSK1002 assessed as umu gene induction at 0.125 mg/ml in absence of Sprague-Dawley rat liver S9 fraction metabolic activation by SOS/umu assay relative to control. The note with it: salmonella enterica subsp. enterica serovar typhimurium, read-out: FC. It is filed as toxicity. The gist of the method: as §2

Data set [13] is described as follows: Toxicity in BALB/c mouse infected with Trypanosoma cruzi MHOM/Pe/2011/Arequipa;DTU 5 bloodstream trypomastigotes assessed as decrease in serum aspartate aminotransferase level in acute phase at 20 mg/kg/day, po administered for 5 consecutive days starting from day 8 post infection and measured at day 14 post infection by biochemical analysis relative to control. In kind it is organism-based. Also on record: scale not given: the % may be the effect or the level left. The note with it: in vivo.

Data set [14] can be described thus: Mutagenecity against Salmonella typhimurium TA 102 assessed as number of colonies at 7.4 ug/plate in absence of Sprague-Dawley rat S9 with metabolic activation measured after 48 hrs by Ames test (reference value: 78.7 +/- 7.8). It is filed as toxicity. The conditions noted are these: salmonella enterica subsp. enterica serovar typhimurium, s9, 48 h.
The nature of data set [15]: Toxicity in BALB/c mouse infected with Trypanosoma cruzi MHOM/Pe/2011/Arequipa;DTU 5 bloodstream trypomastigote assessed as change in serum alkaline phosphatase level in chronic phase at 20 mg/kg/day, po administered for 5 consecutive days starting from day 70 post infection measured on day 100 post infection relative to control. It is filed as organism-based. The note with it: in vivo.

The nature of data set [16]: Toxicity in BALB/c mouse infected with Trypanosoma cruzi MHOM/Pe/2011/Arequipa;DTU 5 bloodstream trypomastigote assessed as decrease in serum urea level in chronic phase at 20 mg/kg/day, po administered for 5 consecutive days starting from day 70 post infection measured on day 100 post infection relative to control. It is filed as organism-based. The conditions noted are these: in vivo. Set-up: scale not given: the % may be the effect or the level left. The gist of the method:
as §3

Data set [17] is described as follows: Toxicity in BALB/c mouse infected with Trypanosoma cruzi MHOM/Pe/2011/Arequipa;DTU 5 bloodstream trypomastigote assessed as change in serum alkaline phosphatase level in chronic phase at 20 mg/kg/day, po administered for 5 consecutive days starting from day 70 post infection and measured at day 76 post infection relative to control. The note with it: in vivo. It is filed as organism-based. Summed up: as §3

Data set [18] is described as follows: Mutagenecity against Salmonella typhimurium TA97a assessed as number of colonies at 22.2 ug/plate in absence of Sprague-Dawley rat S9 with metabolic activation measured after 48 hrs by Ames test ( Rvb = 37 +/- 6.5). It is filed as toxicity. The note with it: salmonella enterica subsp. enterica serovar typhimurium, s9, 48 h.
The nature of data set [19]: Mutagenecity against Salmonella typhimurium TA98 assessed as number of colonies at 66.7 ug/plate in absence of Sprague-Dawley rat S9 measured after 48 hrs by Ames test (reference value: 3 +/- 2.6). The conditions noted are these: salmonella enterica subsp. enterica serovar typhimurium, s9, 48 h. It is filed as toxicity.
Data set [20] in a line: Mutagenecity against Salmonella typhimurium TA97a assessed as number of colonies at 22.2 ug/plate in presence of Sprague-Dawley rat S9 with metabolic activation measured after 48 hrs by Ames test (reference value: 55 +/- 7.1). It is filed as toxicity, subcellular. The conditions noted are these: salmonella enterica subsp. enterica serovar typhimurium, s9, 48 h.

The structures appear in SMILES notation.

Consider `O=C(CCN1CCN(c2ccc(C(F)(F)F)cc2)CC1)c1ccc(O)cc1`, for which the Activity result is “<= 10%” in [1], “<= 30%” in data set [4], 66% in data set [5] and more than 10% in [11]. Also, the viability at 0.016 mg/ml in data set [2] was determined as 110%. For the same compound, the fold induction at 0.002 mg/ml in [3] was found to be 0.89. In addition, the fold induction at 0.001 mg/ml in data set [6] is 0.91. Moreover, the fold induction at 0.5 mg/ml in [7] was found to be 0.74. Besides, the viability at 1 mg/ml in data set [8] is 216%. In [9], the viability at 0.004 mg/ml came out at 112%. Further, the viability at 0.002 mg/ml in data set [10] came to 108%. In data set [12], the fold induction at 0.125 mg/ml amounted to 0.7.
For `O=C(CCN1CCN(c2ccc(Cl)cc2)CC1)c1ccc(O)cc1`, the Activity entry in data set [13] is “<= 10%”; in data set [14] it was 72; in data set [15] it was more than 10%; in data set [16], “<= 10%”; in [17] it was more than 10%; in [4], “<= 10%”. Also, the Activity in data set [5] turned out to be 81%; in [18] it was 35.7; in data set [19], 4; in [20] it was 38.3. The viability at 0.016 mg/ml in [2] amounted to 106%. Further, the fold induction at 0.002 mg/ml in data set [3] came out at 0.74. Further, the fold induction at 0.001 mg/ml in [6] is 0.83. In addition, the fold induction at 0.5 mg/ml in [7] was found to be 0.46. Besides, the viability at 1 mg/ml in data set [8] stood at 213%. Besides, in data set [9], the viability at 0.004 mg/ml amounted to 108%. The viability at 0.002 mg/ml in data set [10] was determined as 111%. Moreover, the fold induction at 0.125 mg/ml in data set [12] turned out to be 0.45.
As for `O=C(Cn1ccnc1[N+](=O)[O-])NCc1ccccc1` [BENZNIDAZOLE], the Activity result in data set [16] is “<= 30%”; in data set [17], more than 10%; in [11], more than 10%.

(Values after ChEMBL document CHEMBL4402517, “Rational modification of Mannich base-type derivatives as novel antichagasic compounds: Synthesis, in vitro and in vivo evaluation” (Bioorg Med Chem, 2019).)
